From ChEMBL document CHEMBL4196128 (ACS Med Chem Lett, 2018)

What was measured:
[1] = Mean residence time in Beagle dog at 3 mg/kg, iv; type: ADME, organism-based, Canis lupus familiaris; details: in vivo
Procedure, shortened: (§1)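 Intravenous dosing in male CD1 mice (10 mg/kg, n = 30), Sprague–Dawley rats (3 mg/kg, n = 3), beagle dogs (3 mg/kg, n = 3) and cynomolgus monkeys (1 mg/kg, n = 3). Vehicle was aqueous 20% hydroxypropyl-β-cyclodextrin. Mean residence time and steady-state volume of distribution were taken from plasma concentration–time profiles as mean parameters.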

Cytochrome P450 2C19 = Cytochrome P450 2C19 (Homo sapiens, UniProt P33261); experiment: Inhibition of CYP2C19 (unknown origin) preincubated followed by substrate addition; type: ADME
Cytochrome P450 2C19, sequence (P33261 whole entry): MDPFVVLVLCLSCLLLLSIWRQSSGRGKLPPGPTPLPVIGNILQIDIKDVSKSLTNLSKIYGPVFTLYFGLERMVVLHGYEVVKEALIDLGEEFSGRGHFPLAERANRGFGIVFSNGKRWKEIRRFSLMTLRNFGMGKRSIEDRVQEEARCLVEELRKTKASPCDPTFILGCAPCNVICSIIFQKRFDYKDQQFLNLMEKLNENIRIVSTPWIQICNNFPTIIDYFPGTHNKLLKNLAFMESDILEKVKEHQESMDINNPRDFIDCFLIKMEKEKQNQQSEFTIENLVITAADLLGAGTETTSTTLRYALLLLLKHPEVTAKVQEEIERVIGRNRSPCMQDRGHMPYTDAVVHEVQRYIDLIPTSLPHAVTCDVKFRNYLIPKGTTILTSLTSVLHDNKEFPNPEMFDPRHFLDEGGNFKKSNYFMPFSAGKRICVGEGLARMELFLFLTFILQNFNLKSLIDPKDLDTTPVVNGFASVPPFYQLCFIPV

[2] = Oral bioavailability in Sprague-Dawley rat at 10 mg/kg; type: ADME, organism-based; details: in vivo
Procedure, shortened: (§2)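 Oral dosing in male CD1 mice (30 mg/kg, n = 27), Sprague–Dawley rats (10 mg/kg, n = 3), beagle dogs (30 mg/kg, n = 3) and cynomolgus monkeys (10 mg/kg, n = 3). Mean Tmax was read from plasma concentration–time data. Bioavailability was derived from oral AUC(0–∞) compared with intravenous AUC.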

Caspase (Homo sapiens) = Caspase (Homo sapiens) (UniProt P49662+P55211+P42574+P51878+P55212+P55210+Q14790+P29466+P42575+Q92851+P31944+Q6UXS9); experiment: Activation of caspase (unknown origin); type: protein assay
hERG (KCNH2) [3] = biological target: T1, hERG (KCNH2) (Homo sapiens, UniProt Q12809); experiment: Inhibition of human ERG at 1.5 mg/ml by binding assay relative to control; set-up: dose or concentration left out as unconfirmed
T1 sequence (Q12809 whole entry): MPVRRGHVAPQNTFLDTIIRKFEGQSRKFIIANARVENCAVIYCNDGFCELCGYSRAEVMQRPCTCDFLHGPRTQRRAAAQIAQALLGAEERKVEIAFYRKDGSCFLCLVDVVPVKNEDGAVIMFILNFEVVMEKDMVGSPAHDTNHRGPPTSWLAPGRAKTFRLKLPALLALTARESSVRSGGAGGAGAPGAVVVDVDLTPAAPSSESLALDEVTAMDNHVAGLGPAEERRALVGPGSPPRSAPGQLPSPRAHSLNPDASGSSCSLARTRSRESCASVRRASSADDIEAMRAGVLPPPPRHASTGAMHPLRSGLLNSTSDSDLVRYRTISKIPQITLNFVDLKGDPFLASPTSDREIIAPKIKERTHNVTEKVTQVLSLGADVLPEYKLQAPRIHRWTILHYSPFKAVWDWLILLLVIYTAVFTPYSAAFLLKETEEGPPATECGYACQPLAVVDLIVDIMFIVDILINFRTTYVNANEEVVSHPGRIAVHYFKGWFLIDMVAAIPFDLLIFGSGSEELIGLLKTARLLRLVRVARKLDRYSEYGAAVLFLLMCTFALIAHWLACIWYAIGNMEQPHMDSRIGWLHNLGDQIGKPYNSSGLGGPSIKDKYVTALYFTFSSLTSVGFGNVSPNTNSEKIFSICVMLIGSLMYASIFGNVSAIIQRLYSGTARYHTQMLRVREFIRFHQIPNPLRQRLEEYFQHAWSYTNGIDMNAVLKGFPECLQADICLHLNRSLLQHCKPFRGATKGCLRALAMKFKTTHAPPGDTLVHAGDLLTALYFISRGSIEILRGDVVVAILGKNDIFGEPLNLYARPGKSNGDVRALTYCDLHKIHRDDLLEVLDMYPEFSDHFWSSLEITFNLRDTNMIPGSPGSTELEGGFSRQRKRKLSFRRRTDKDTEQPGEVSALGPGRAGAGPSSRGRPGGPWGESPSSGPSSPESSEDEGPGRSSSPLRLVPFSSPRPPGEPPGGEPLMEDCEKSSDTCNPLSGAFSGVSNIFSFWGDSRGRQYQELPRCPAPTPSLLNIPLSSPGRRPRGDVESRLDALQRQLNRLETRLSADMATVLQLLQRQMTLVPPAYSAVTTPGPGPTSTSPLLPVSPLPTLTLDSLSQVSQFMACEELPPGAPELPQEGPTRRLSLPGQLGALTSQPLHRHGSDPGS

[4] = Volume of distribution at steady state in Sprague-Dawley rat at 3 mg/kg, iv; type: ADME, organism-based; details: in vivo, read-out: Vdss; procedure, shortened: as §1
[5] = Protein binding in dog plasma at 10 uM; type: ADME, cell-free, Canis lupus familiaris; details: read-out: PPB
Cytochrome P450 3A4 = Cytochrome P450 3A4 (Homo sapiens, UniProt P08684); experiment: Inhibition of CYP3A4 (unknown origin) co-incubated with substrate; type: ADME
Cytochrome P450 3A4, sequence (P08684 whole entry): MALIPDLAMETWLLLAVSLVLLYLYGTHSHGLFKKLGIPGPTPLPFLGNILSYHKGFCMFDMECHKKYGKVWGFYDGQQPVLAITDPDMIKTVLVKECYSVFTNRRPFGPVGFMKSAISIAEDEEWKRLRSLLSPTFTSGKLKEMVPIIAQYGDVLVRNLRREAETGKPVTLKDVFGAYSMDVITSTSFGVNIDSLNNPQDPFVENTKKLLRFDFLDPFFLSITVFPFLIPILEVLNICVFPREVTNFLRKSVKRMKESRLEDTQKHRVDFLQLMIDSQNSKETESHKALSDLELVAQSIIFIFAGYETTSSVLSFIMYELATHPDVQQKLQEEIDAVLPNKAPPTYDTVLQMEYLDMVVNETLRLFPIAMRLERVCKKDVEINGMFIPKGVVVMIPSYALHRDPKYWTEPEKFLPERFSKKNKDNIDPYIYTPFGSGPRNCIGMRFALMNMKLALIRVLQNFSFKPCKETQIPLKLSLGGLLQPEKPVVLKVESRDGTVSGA

Cavia porcellus = experiment: Cardiotoxicity in telemetered guinea pig assessed as changes in PR interval at 30 to 100 mg/kg; type: toxicity, organism-based; details: in vivo
Procedure, shortened: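 Telemetered guinea pigs were exposed at 30 and 100 mg/kg. Electrocardiographic PR, QRS and QT/QTc intervals were monitored for changes related to the test article, and exposure was referenced to total Cmax.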

hERG (KCNH2) [6] = biological target: T1, hERG (KCNH2); experiment: Inhibition of human ERG at 5 mg/ml by binding assay relative to control; set-up: dose or concentration left out as unconfirmed
[7] = Tmax in monkey at 10 mg/kg, po; details: cynomolgus monkey, in vivo
[8] = Clearance in Beagle dog at 3 mg/kg, iv; type: ADME, organism-based, Canis lupus familiaris; details: in vivo
Procedure, shortened: (§3)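 The compound was given intravenously as an aqueous solution in 20% hydroxypropyl-β-cyclodextrin. Animals were male CD1 mice (10 mg/kg, n = 30), Sprague–Dawley rats (3 mg/kg, n = 3), beagle dogs (3 mg/kg, n = 3) and cynomolgus monkeys (1 mg/kg, n = 3). Plasma concentration–time data gave mean AUC(0–∞), half-life, mean residence time, clearance and Vd,ss.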

hERG (KCNH2) [9] = biological target: T1, hERG (KCNH2); experiment: Inhibition of human ERG at 1 uM by IonWork assay relative to control
[10] = Clearance in Sprague-Dawley rat at 3 mg/kg, iv; type: ADME, organism-based; details: in vivo; procedure, shortened: as §3
[11] = Oral bioavailability in Beagle dog at 30 mg/kg; type: ADME, organism-based, Canis lupus familiaris; details: in vivo; procedure, shortened: as §2
[12] = Mean residence time in monkey at 1 mg/kg, iv; details: cynomolgus monkey, in vivo
[13] = biological target: Mitogen-activated protein kinase 1 (Homo sapiens, UniProt P28482); experiment: Inhibition of ERK2 (unknown origin) using peptide substrate measured after 45 mins by IMAP assay
Mitogen-activated protein kinase 1, sequence (P28482 whole entry): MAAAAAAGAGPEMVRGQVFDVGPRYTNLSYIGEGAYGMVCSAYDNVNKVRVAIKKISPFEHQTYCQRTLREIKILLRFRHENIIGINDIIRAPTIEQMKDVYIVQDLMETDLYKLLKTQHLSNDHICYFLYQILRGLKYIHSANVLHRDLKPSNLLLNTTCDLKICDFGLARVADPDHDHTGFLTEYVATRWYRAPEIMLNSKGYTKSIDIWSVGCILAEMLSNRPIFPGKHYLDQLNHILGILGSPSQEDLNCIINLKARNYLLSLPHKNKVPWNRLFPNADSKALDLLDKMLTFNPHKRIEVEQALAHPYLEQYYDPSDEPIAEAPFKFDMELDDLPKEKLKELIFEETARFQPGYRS

[14] = biological target: T2, Mitogen-activated protein kinase; ERK1/ERK2 (Homo sapiens) (UniProt P27361+P28482); experiment: Inhibition of ERK1/2 in human A2058 cells assessed as reduction in RSK phosphorylation after 24 hrs by Western blot analysis; type: cell-based
T2 sequence (P27361 whole entry, looked up): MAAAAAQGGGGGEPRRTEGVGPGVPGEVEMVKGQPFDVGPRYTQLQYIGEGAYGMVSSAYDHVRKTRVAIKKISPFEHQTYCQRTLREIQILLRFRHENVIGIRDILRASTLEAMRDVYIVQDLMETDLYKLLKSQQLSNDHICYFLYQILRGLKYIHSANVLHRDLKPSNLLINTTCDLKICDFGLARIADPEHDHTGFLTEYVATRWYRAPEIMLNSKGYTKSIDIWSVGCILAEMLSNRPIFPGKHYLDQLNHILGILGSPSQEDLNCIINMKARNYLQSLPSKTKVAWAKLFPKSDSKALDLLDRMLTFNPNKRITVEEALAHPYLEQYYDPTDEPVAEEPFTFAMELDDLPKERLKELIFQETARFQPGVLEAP
T2 sequence (P28482 whole entry, looked up): as the sequence (P28482 whole entry) above
Procedure, shortened: (§4)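 A2058 melanoma cells were treated across a compound dose range. pERK1/2 and pRSK levels were detected by Western blot analysis.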

Cytochrome P450 2D6 = Cytochrome P450 2D6 (Homo sapiens, UniProt P10635); experiment: Inhibition of CYP2D6 (unknown origin) preincubated followed by substrate addition; type: ADME
Cytochrome P450 2D6, sequence (P10635 whole entry): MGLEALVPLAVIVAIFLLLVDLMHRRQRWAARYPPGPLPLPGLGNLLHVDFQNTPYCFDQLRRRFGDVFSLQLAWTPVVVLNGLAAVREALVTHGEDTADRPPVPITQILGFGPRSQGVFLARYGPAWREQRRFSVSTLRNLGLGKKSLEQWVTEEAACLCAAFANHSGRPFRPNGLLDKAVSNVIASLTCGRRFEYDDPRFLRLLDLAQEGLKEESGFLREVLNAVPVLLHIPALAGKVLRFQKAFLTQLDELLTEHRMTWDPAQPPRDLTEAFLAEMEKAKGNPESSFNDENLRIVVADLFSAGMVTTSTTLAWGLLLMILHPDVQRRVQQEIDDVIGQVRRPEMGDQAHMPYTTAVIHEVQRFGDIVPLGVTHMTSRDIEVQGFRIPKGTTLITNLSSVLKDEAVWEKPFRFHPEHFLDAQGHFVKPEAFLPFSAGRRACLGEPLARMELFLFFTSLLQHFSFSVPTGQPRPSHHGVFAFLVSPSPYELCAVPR

[15] = biological target: T2, Mitogen-activated protein kinase; ERK1/ERK2 (Homo sapiens); experiment: Inhibition of ERK1/2 phosphorylation in human A2058 cells after 24 hrs by Western blot analysis; type: cell-based; procedure, shortened: as §4
[16] = Volume of distribution at steady state in Beagle dog at 3 mg/kg, iv; type: ADME, organism-based, Canis lupus familiaris; details: in vivo, read-out: Vdss; procedure, shortened: as §1
[17] = Protein binding in mouse plasma at 10 uM; type: ADME, cell-free; details: read-out: PPB
COLO 205 [18] = experiment: Antitumor activity against human COLO205 cells xenografted in nude mouse assessed as tumor growth inhibition at 20 mg/kg, po bid measured after 28 days relative to control; type: functional; details: COLO 205, po, 672 h, read-out: TGI
Procedure, shortened: (§5)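 Female nude mice carrying Colo-205 human colon tumor xenografts were randomized to oral dosing twice daily at 20, 40 or 60 mg/kg, or to vehicle. After 28 days of treatment, tumor growth inhibition or tumor regression was assessed relative to vehicle control, with P-value testing.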

[19] = Oral bioavailability in monkey at 10 mg/kg; details: cynomolgus monkey, in vivo
Cytochrome P450 2C8 = biological target: T3, Cytochrome P450 2C8 (Homo sapiens, UniProt P10632); experiment: Inhibition of CYP2C8 (unknown origin) preincubated followed by substrate addition; type: ADME
T3 sequence (P10632 whole entry): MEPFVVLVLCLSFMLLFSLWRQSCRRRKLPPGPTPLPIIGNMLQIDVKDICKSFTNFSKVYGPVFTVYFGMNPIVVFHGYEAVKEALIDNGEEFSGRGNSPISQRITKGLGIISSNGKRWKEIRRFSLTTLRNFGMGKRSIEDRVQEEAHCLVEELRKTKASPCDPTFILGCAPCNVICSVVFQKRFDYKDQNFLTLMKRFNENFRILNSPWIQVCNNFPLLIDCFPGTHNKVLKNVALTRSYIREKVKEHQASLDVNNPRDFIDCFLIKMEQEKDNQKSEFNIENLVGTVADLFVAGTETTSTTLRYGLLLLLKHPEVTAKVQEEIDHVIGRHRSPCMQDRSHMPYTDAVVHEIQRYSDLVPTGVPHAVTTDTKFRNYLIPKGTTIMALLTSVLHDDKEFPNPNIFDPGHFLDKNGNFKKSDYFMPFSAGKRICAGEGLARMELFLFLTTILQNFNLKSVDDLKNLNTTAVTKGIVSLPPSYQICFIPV

[20] = Volume of distribution at steady state in CD1 mouse at 10 mg/kg, iv; type: ADME, organism-based; details: in vivo, read-out: Vdss; procedure, shortened: as §1
hERG (KCNH2) [21] = biological target: T1, hERG (KCNH2); experiment: Inhibition of human ERG at 600 nM by voltage clamp method relative to control
[22] = Half life in Beagle dog at 3 mg/kg, iv; type: ADME, organism-based, Canis lupus familiaris; details: in vivo; procedure, shortened: as §3
COLO 205 [23] = experiment: Antitumor activity against human COLO205 cells xenografted in nude mouse assessed as tumor regression at 60 mg/kg, po bid measured after 28 days relative to control; type: functional; procedure, shortened: as §5
Cytochrome P450 2C9 = Cytochrome P450 2C9 (Homo sapiens, UniProt P11712); experiment: Inhibition of CYP2C9 (unknown origin) preincubated followed by substrate addition; type: ADME
Cytochrome P450 2C9, sequence (P11712 whole entry): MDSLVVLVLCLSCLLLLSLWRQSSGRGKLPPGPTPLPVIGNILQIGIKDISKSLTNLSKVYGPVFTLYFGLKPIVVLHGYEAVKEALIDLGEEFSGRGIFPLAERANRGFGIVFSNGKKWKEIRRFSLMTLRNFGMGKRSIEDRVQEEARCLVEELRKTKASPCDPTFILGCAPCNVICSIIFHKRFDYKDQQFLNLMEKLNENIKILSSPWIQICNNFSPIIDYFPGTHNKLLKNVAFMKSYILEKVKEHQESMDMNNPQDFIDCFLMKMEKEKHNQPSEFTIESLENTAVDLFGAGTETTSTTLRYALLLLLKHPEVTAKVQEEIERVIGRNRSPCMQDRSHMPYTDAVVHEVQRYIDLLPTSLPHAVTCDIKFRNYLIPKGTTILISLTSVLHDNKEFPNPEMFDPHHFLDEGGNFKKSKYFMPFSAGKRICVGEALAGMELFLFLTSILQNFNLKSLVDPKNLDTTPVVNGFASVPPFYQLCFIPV

[24] = Clearance in monkey at 1 mg/kg, iv; details: cynomolgus monkey, in vivo

CS[C@@]1(C(=O)Nc2ccc3[nH]nc(-c4ccc(OC(C)C)nc4)c3c2)CCN(CC(=O)N2CC=C(c3ccc(-c4ncn(C)n4)cc3)CC2)C1 [MK-8353]
MRT [1]: 4 h
inhibition (INH) (Cytochrome P450 2C19): Not Active
bioavailability [2]: 50%
Activity (Caspase (Homo sapiens)): 185 nM
inhibition (hERG (KCNH2) [3]): -3.5%
Vd [4]: 0.1 L/kg
fraction unbound at 10 µM [5]: < 0.01
IC50 (Cytochrome P450 3A4): > 5 µM
Activity (Cavia porcellus): Non-Toxic
inhibition (hERG (KCNH2) [6]): 6%
Tmax [7]: 1.4 h
clearance [8]: 3.9 mL/min/kg
inhibition at 1 µM (hERG (KCNH2) [9]): -1.7%
clearance [10]: 1 mL/min/kg
bioavailability [11]: 23%
MRT [12]: 1.9 h
IC50 [13]: 0.007 µM
inhibition [14]: Dose-dependent effect
inhibition (INH) (Cytochrome P450 2D6): Not Active
inhibition [15]: Dose-dependent effect
Vd [16]: 0.9 L/kg
fraction unbound at 10 µM [17]: < 0.01
inhibition in vivo at 20 mg/kg (COLO 205 [18]): 37%
bioavailability [19]: 2%
IC50 (Cytochrome P450 2C8): 3.5 µM
Vd [20]: 3.3 L/kg
inhibition at 0.6 µM (hERG (KCNH2) [21]): 16%
half-life [22]: 2.8 h
Activity (COLO 205 [23]): 40%
IC50 (Cytochrome P450 2C9): > 5 µM
clearance [24]: 17.9 mL/min/kg
